Experimental data from ChEMBL document CHEMBL4049458, “Structure-Based Optimization of Thiophene[3,2-d]pyrimidine Derivatives as Potent HIV-1 Non-nucleoside Reverse Transcriptase Inhibitors with Improved Potency against Resistance-Associated Variants” (J Med Chem, 2017).

Columns and labels:
[1] = Selectivity index, ratio of CC50 for human MT4 cells to EC50 for reverse transcriptase Y181C mutant in human MT4 cells infected HIV1 3B
[2] = Cytotoxicity against human MT4 cells assessed as cell viability after 5 days by MTT assay; format: cell-based
[3] = Selectivity index, ratio of CC50 for human MT4 cells to EC50 for HIV1 RES056 reverse transcriptase K103N/Y181C double mutant infected in human MT4 cells
[4] = Selectivity index, ratio of CC50 for human MT4 cells to EC50 for reverse transcriptase L100I mutant in human MT4 cells infected HIV1 3B
[5] = Selectivity index, ratio of CC50 for human MT4 cells to EC50 for reverse transcriptase K103N mutant in human MT4 cells infected HIV1 3B
[6] = tested on: Human immunodeficiency virus type 1 reverse transcriptase (Human immunodeficiency virus 1), Q72547 [K103N]; test: Potency index, ratio of EC50 for EFV to EC50 for test compound for reverse transcriptase K103N mutant in human MT4 cells infected HIV1 3B; format: cell-based
[7] = Selectivity index, ratio of CC50 for human MT4 cells to EC50 for reverse transcriptase F227L/V106A double mutant in human MT4 cells infected HIV1 3B
[8] = tested on: Human immunodeficiency virus type 1 reverse transcriptase (Human immunodeficiency virus 1), Q72547 [K103N]; test: Potency index, ratio of EC50 for NVP to EC50 for test compound for reverse transcriptase K103N mutant in human MT4 cells infected HIV1 3B; format: cell-based
[9] = Selectivity index, ratio of CC50 for human MT4 cells to EC50 for wild type HIV1 3B harboring reverse transcriptase infected in human MT4 cells
[10] = Selectivity index, ratio of CC50 for human MT4 cells to EC50 for reverse transcriptase E138K mutant in human MT4 cells infected HIV1 3B
[11] = tested on: Human immunodeficiency virus 1; test: Antiviral activity against wild type HIV1 3B harboring reverse transcriptase infected in human MT4 cells assessed as protection against virus induced cytotoxicity after 5 days by MTT assay; format: functional, cell-based; conditions: Human immunodeficiency virus 1, 3B, MT4, 120 h
[12] = tested on: Human immunodeficiency virus 2; test: Antiviral activity against HIV2 ROD harboring reverse transcriptase infected in human MT4 cells assessed as protection against virus induced cytotoxicity after 5 days by MTT assay; format: functional, cell-based; conditions: Human immunodeficiency virus 2, ISOLATE ROD, MT4, 120 h
[13] = Selectivity index, ratio of CC50 for human MT4 cells to EC50 for reverse transcriptase Y188L mutant in human MT4 cells infected HIV1 3B
[14] = tested on: Rattus norvegicus; test: VRT(0 to infinity) in Sprague-Dawley rat at 24 mg/kg, po by LC-MS analysis; format: ADME, organism-based; conditions: in vivo
[15] = tested on: Mus musculus; test: Toxicity in Kunming mouse assessed as mortality at 2000 mg/kg, ig administered via gavage measure after 2 weeks; format: organism-based; conditions: in vivo, po, 336 h
[16] = tested on: Rattus norvegicus; test: VRT(0 to t) in Sprague-Dawley rat at 24 mg/kg, po by LC-MS analysis; format: ADME, organism-based; conditions: in vivo
[17] = MRT(0 to t) in Sprague-Dawley rat at 2 mg/kg, iv by LC-MS analysis; format: ADME, organism-based; conditions: in vivo
[18] = Cmax in Sprague-Dawley rat at 24 mg/kg, po by LC-MS analysis; format: ADME, organism-based; set-up: dose 24 mg/kg, route oral; conditions: in vivo
[19] = MRT(0 to infinity) in Sprague-Dawley rat at 24 mg/kg, po by LC-MS analysis; format: ADME, organism-based; conditions: in vivo
[20] = tested on: Rattus norvegicus; test: Apparent clearance during terminal phase in Sprague-Dawley rat at 2 mg/kg, iv by LC-MS analysis; format: ADME, organism-based; conditions: in vivo
[21] = Tmax in Sprague-Dawley rat at 24 mg/kg, po by LC-MS analysis; format: ADME, organism-based; conditions: in vivo
[22] = MRT(0 to infinity) in Sprague-Dawley rat at 2 mg/kg, iv by LC-MS analysis; format: ADME, organism-based; conditions: in vivo
[23] = tested on: Rattus norvegicus; test: VRT(0 to infinity) in Sprague-Dawley rat at 2 mg/kg, iv by LC-MS analysis; format: ADME, organism-based; conditions: in vivo
[24] = Cmax in Sprague-Dawley rat at 2 mg/kg, iv by LC-MS analysis; format: ADME, organism-based; set-up: dose 2 mg/kg, route intravenous; conditions: in vivo
[25] = AUC(0 to t) in Sprague-Dawley rat at 24 mg/kg, po by LC-MS analysis; format: ADME, organism-based; conditions: in vivo
[26] = MRT(0 to t) in Sprague-Dawley rat at 24 mg/kg, po by LC-MS analysis; format: ADME, organism-based; conditions: in vivo
[27] = tested on: Rattus norvegicus; test: AUC(0 to infinity) in Sprague-Dawley rat at 24 mg/kg, po by LC-MS analysis; format: ADME, organism-based; set-up: dose 24 mg/kg, route oral, time infinity; conditions: in vivo
[28] = tested on: Rattus norvegicus; test: VRT(0 to t) in Sprague-Dawley rat at 2 mg/kg, iv by LC-MS analysis; format: ADME, organism-based; conditions: in vivo
[29] = Inhibition of recombinant wild type HIV1 3B reverse transcriptase infected in human MT4 cells assessed as decrease in biotin-dUTP incorporation after 1 hr; format: cell-based; conditions: Human immunodeficiency virus 1, 3B, MT4, 1 h
Outline: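 Recombinant HIV-1 RT assayed with a kit ELISA. Enzyme, reconstituted template and nucleotides (DIG-dUTP, biotin-dUTP, dTTP) were incubated in incubation buffer with or without inhibitor for 1 h at 37 °C. Product was captured on streptavidin plates for 1 h at 37 °C, then anti-DIG-POD was added for 1 h at 37 °C, followed by ABTS. Read at OD405.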

[30] = tested on: Mus musculus; test: Toxicity in Kunming mouse assessed as increase in body weight at 2000 mg/kg, ig administered via gavage measure after 2 weeks; format: organism-based; conditions: in vivo, po, 336 h
[31] = Apparent half life in Sprague-Dawley rat at 24 mg/kg, po by LC-MS analysis; format: ADME, organism-based; conditions: in vivo, read-out: t1/2(app) (converted)
[32] = AUC(0 to t) in Sprague-Dawley rat at 2 mg/kg, iv by LC-MS analysis; format: ADME, organism-based; conditions: in vivo
[33] = AUC(0 to infinity) in Sprague-Dawley rat at 2 mg/kg, iv by LC-MS analysis; format: ADME, organism-based; set-up: dose 2 mg/kg, time infinity, route intravenous; conditions: in vivo
[34] = Apparent half life in Sprague-Dawley rat at 2 mg/kg, iv by LC-MS analysis; format: ADME, organism-based; conditions: in vivo, read-out: t1/2(app) (converted)
[35] = Fold resistance, ratio of EC50 for reverse transcriptase K103N mutant in human MT4 cells infected HIV1 3B to EC50 for wild type HIV1 3B harboring reverse transcriptase infected in human MT4 cells; format: functional
Outline: (§1)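 MT-4 cells at 6 × 10^5 cells/mL were infected with WT HIV-1 IIIB or RT-mutant strains at 100−300 CCID50, with 5-fold serial compound dilutions in triplicate wells. After 5 days, viability was read by MTT reduction at 540 and 690 nm, using the median OD of three wells. […] Fold resistance is mutant EC50 divided by WT EC50.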

[36] = Fold resistance, ratio of EC50 for reverse transcriptase Y181C mutant in human MT4 cells infected HIV1 3B to EC50 for wild type HIV1 3B harboring reverse transcriptase infected in human MT4 cells; format: functional; outline: as §1
[37] = Fold resistance, ratio of EC50 for reverse transcriptase L100I mutant in human MT4 cells infected HIV1 3B to EC50 for wild type HIV1 3B harboring reverse transcriptase infected in human MT4 cells; format: functional; outline: as §1
[38] = Fold resistance, ratio of EC50 for reverse transcriptase E138K mutant in human MT4 cells infected HIV1 3B to EC50 for wild type HIV1 3B harboring reverse transcriptase infected in human MT4 cells; format: functional; outline: as §1
[39] = Fold resistance, ratio of EC50 for reverse transcriptase K103N/Y181C double mutant in human MT4 cells infected HIV1 RES056 to EC50 for wild type HIV1 3B harboring reverse transcriptase infected in human MT4 cells; format: functional; outline: as §1
[40] = Fold resistance, ratio of EC50 for reverse transcriptase F227L/V106A double mutant in human MT4 cells infected HIV1 3B to EC50 for wild type HIV1 3B harboring reverse transcriptase infected in human MT4 cells; format: functional; outline: as §1
[41] = Fold resistance, ratio of EC50 for reverse transcriptase Y188L mutant in human MT4 cells infected HIV1 3B to EC50 for wild type HIV1 3B harboring reverse transcriptase infected in human MT4 cells; format: functional; outline: as §1

Cc1cc(C#N)cc(C)c1Oc1nc(NC2CCN(Cc3ccc(S(C)(=O)=O)cc3)CC2)nc2sccc12
selectivity ratio ([1]; MT4 cells): 200
CC50 at 120 h [2]: 1.19 µM
selectivity ratio ([3]; MT4 cells): 28
selectivity ratio ([4]; MT4 cells): 152
selectivity ratio ([5]; MT4 cells): 725
Ratio EC50 [6]: 50
selectivity ratio ([7]; MT4 cells): 137
Ratio EC50 [8]: 3370
selectivity ratio ([9]; MT4 cells): 335
selectivity ratio ([10]; MT4 cells): 164
EC50 [11]: 3.56 nM
EC50 [12]: > 1.19 µM
selectivity ratio ([13]; MT4 cells): 124

Cc1cc(/C=C/C#N)cc(C)c1Oc1nc(NC2CCN(Cc3ccc(S(N)(=O)=O)cc3)CC2)nc2ccsc12
VRT [14]: 35.67 hr2
Activity [15]: Non-Toxic
VRT(t) [16]: 8.11 hr2
MRT last [17]: 1.57 h
Cmax [18]: 553 ng/mL
MRT inf [19]: 5.54 h
CLz/F [20]: 0.0145 L/h/kg
Tmax [21]: 1.7 h
MRT inf [22]: 1.69 h
VRT [23]: 3.72 hr2
Cmax [24]: 2220 ng/mL
AUC(0-t) [25]: 2320 ng·h/mL
MRT last [26]: 3.71 h
AUC [27]: 2692.2 µg·h/L
VRT(t) [28]: 2.78 hr2
IC50 [29]: 160 nM
Activity [30]: Non-Toxic
half-life [31]: 236 min
AUC(0-t) [32]: 1370 ng·h/mL
EC50 [11]: 1.22 nM
AUC(0-inf) [33]: 1390 ng·h/mL
half-life [34]: 80.4 min

Cc1cc(C#N)cc(C)c1Oc1nc(Nc2ccc(C#N)cc2)nc(N)c1Br [ETRAVIRINE]
selectivity ratio [1]: > 291
CC50 at 120 h [2]: > 4.59 µM
Ratio EC50 [35]: 0.6 - 7.2
selectivity ratio [3]: > 270
Ratio EC50 [36]: 0.6 - 7.2
Ratio EC50 [37]: 1.3
selectivity ratio [4]: > 853
selectivity ratio [5]: > 1950
selectivity ratio [7]: 156
Ratio EC50 [38]: 0.6 - 7.2
Ratio EC50 [39]: 4.2
Ratio EC50 [40]: 0.6 - 7.2
IC50 [29]: 1000 nM
selectivity ratio [9]: > 1130
selectivity ratio [10]: > 318
EC50 [11]: 4.07 nM
Ratio EC50 [41]: 0.6 - 7.2
selectivity ratio [13]: > 224

Cc1cc(C#N)cc(C)c1Oc1nc(NC2CCN(Cc3ccc(S(N)(=O)=O)cc3)CC2F)nc2ccsc12 (stereo unspecified)
selectivity ratio ([1]; MT4 cells): 171
CC50 at 120 h [2]: 5.15 µM
Ratio EC50 [35]: 1.4 - 6.5
selectivity ratio ([3]; MT4 cells): 138
Ratio EC50 [36]: 1.4 - 6.5
Ratio EC50 [37]: 1.4 - 6.5
selectivity ratio ([4]; MT4 cells): 576
selectivity ratio ([5]; MT4 cells): 653
selectivity ratio ([7]; MT4 cells): 590
Ratio EC50 [38]: 1.4 - 6.5
Ratio EC50 [39]: 1.4 - 6.5
Ratio EC50 [40]: 1.4 - 6.5
selectivity ratio ([9]; MT4 cells): 906
selectivity ratio ([10]; MT4 cells): 296
EC50 [11]: 5.69 nM
Ratio EC50 [41]: 1.4 - 6.5
EC50 [12]: > 5.15 µM
selectivity ratio ([13]; MT4 cells): 370
